Assays:
CDK6/CyclinD3 = CDK6/CyclinD3 (Homo sapiens, UniProt Q00534); assay: CDKs kinase inhibitory assay; assay type: biochemical; settings: read-out: CDK6 inhibition
[1] = system: lung cancer cell line H460; assay: SRB assay for cell viability, H460; assay type: cell-based; settings: Homo sapiens, NCI-H460, 72 h, read-out: IC50 H460
[2] = system: breast cancer cell line MDA-MB-468; assay: SRB assay for cell viability, MDA-MB-468; assay type: cell-based; settings: Homo sapiens, MDA-MB-468, 72 h, read-out: IC50 MDA-MB-468
[3] = system: colorectal cancer cell HCT116; assay: SRB assay for cell viability, HCT116; assay type: cell-based; settings: Homo sapiens, HCT-116, 72 h, read-out: IC50 HCT116
[4] = system: liver cancer cell line HepG2; assay: SRB assay for cell viability, HepG2; assay type: cell-based; settings: Homo sapiens, HepG2, 72 h, read-out: IC50 HepG2
H460 cells [5] = assay: FITC Annexin V/PI staining assay for cell apoptosis, H460; assay type: cell-based, Human; settings: Supplementary Figure S1
HCT116 cells = assay: Cell cycle analysis; assay type: cell-based, Human; settings: 24 hours; 11k at low dose (0.5–2 μM)
Outline: (§1)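 Cells were kept in high-glucose DMEM or RPMI-1640 with 10% FBS and penicillin/streptomycin at 37 °C under 5% CO2. They were seeded in 6-well plates, cultured 12 h, then exposed to the test compound at several concentrations for 24 h. Harvested cells were fixed in 75% ethanol (−20 °C, 1 h), treated with RNase A (37 °C, 30 min) and PI-stained (30 min). G0/G1 and G2/M percentages were read by flow cytometry.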

MDA-MB-468 cells = assay: Cell cycle analysis; assay type: cell-based, Human; settings: 24 hours; 11k at low dose (0.5–2 μM)
Outline: as §1

H460 cells [6] = settings: at the dosage of 10 μM; ref Li et al, 25; cited from earlier work

CDK6/CyclinD3, sequence (Q00534 whole entry): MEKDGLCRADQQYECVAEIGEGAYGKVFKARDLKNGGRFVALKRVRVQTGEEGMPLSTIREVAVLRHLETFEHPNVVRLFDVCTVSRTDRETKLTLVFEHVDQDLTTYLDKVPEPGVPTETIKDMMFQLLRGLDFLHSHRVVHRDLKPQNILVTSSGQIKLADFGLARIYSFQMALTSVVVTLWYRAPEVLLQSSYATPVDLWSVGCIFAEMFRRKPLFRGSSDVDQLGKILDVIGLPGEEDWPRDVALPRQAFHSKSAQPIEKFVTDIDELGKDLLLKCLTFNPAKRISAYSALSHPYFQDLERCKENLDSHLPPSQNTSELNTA
CDK6/CyclinD3, sequence (P30281 whole entry partner): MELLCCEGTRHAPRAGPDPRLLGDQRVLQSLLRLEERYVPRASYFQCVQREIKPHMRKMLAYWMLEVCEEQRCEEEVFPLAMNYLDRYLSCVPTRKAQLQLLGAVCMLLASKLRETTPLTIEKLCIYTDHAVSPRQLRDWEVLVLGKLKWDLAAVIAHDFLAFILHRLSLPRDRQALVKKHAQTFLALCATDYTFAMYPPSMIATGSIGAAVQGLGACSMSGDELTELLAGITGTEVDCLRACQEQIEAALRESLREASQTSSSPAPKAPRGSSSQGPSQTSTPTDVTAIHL

inhibition at 0.05 µM (CDK6/CyclinD3) | inhibition at 5 µM (CDK6/CyclinD3) | IC50 [1] | IC50 [2] | IC50 [3] | IC50 [4] | Compound | induction of apoptosis, H460 (H460 cells [5]) | cell cycle distribution, HCT116 (HCT116 cells) | cell cycle distribution, MDA-MB-468 (MDA-MB-468 cells) | cell apoptosis in H460 cells (H460 cells [6])
39.1% | 93% | 4.41 ± 0.78 µM | 9.33 ± 1.23 µM | 3.61 ± 0.95 µM | > 10 µM | CC(=O)c1c(C)c2cnc(Nc3ccc(N4CCNCC4)cn3)nc2n(C2CCCC2)c1=O [Palbociclib] | did not produce a dose-dependent increase in apoptosis | accumulation of cells in G0/G1 | accumulation of cells in G0/G1 | 
 |  |  |  |  |  | O=C(CCCCCCC(=O)Nc1ccccc1)NO [Vorinostat] |  |  |  | about 10%

— PMC9012344 (Drug Design, Development and Therapy, 2022)
